Tests used:
[1] = Drug metabolism assessed as OXA-23 (unknown origin)-mediated compound hydrolysis by measuring (R)-2-((1S,2R)-1-carboxy-2-hydroxypropyl)-5-(4-hydroxybutylidene)-2,5-dihydrothiazole-4-carboxylic acid formation at 2 mM incubated for 15 mins by 1H-NMR based analysis; format: ADME; conditions: bacteria, 0.25 h, 2000 µM
[2] = Drug metabolism assessed as VIM-2 (unknown origin)-mediated compound hydrolysis by measuring (S)-2-((1S,2R)-1-carboxy-2-hydroxypropyl)-5-((R)-tetrahydrofuran-2-yl)-2,3-dihydrothiazole-4-carboxylic acid formation at 5 mM incubated for 5 mins by 1H-NMR based analysis; format: ADME; conditions: bacteria, 5000 µM
[3] = test system: Klebsiella pneumoniae
[4] = Drug metabolism assessed as OXA-48 (unknown origin)-mediated compound hydrolysis by measuring (S)-2-((1S,2R)-1-carboxy-2-hydroxypropyl)-5-(4-hydroxybutylidene)-2,5-dihydrothiazole-4-carboxylic acid formation at 5 mM incubated for 55 mins by 1H-NMR based analysis; format: ADME; conditions: bacteria, 5000 µM
Method in brief: (§1)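 Reaction of OXA-48 (5 μM) with 5 mM faropenem for 55 min in 50 mM sodium phosphate pH 7.5, 10% (v/v) D2O. Products assigned from methyl group resonances in 700 MHz 1H NMR spectra.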

[5] = test system: Mycobacterium tuberculosis H37Rv
[6] = Drug metabolism assessed as VIM-2 (unknown origin)-mediated compound hydrolysis by measuring (S)-2-((1S,2R)-1-carboxy-2-hydroxypropyl)-5-(4-hydroxybutylidene)-2,5-dihydrothiazole-4-carboxylic acid formation at 5 mM incubated for 5 mins by 1H-NMR based analysis; format: ADME; conditions: bacteria, 5000 µM
[7] = Drug metabolism assessed as OXA-23 (unknown origin)-mediated compound hydrolysis by measuring (S)-2-((1S,2R)-1-carboxy-2-hydroxypropyl)-5-(4-hydroxybutylidene)-2,5-dihydrothiazole-4-carboxylic acid formation at 2 mM incubated for 15 mins by 1H-NMR based analysis; format: ADME; conditions: bacteria, 0.25 h, 2000 µM
[8] = test system: Bacteria
[9] = Drug metabolism assessed as L1 (unknown origin)-mediated compound hydrolysis by measuring (R)-2-((1S,2R)-1-carboxy-2-hydroxypropyl)-5-((R)-tetrahydrofuran-2-yl)-2,3-dihydrothiazole-4-carboxylic acid formation at 5 mM incubated for 5 mins by 1H-NMR based analysis; format: ADME; conditions: bacteria, 5000 µM
Method in brief: (§2)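 L1 enzyme (125 nM) reacted with 5 mM faropenem for 5 min in 50 mM sodium phosphate pH 7.5 containing 10% (v/v) D2O. Product species assigned by 1H NMR (700 MHz) methyl resonances.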

[10] = Drug metabolism assessed as OXA10 (unknown origin)-mediated compound hydrolysis by measuring (R)-2-((1S,2R)-1-carboxy-2-hydroxypropyl)-5-((R)-tetrahydrofuran-2-yl)-2,3-dihydrothiazole-4-carboxylic acid formation at 5 mM incubated for 16 hrs by 1H-NMR based analysis; format: ADME; conditions: bacteria, 5000 µM
Method in brief: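 OXA-10 at 5 μM with 5 mM faropenem, incubated 16 h in 50 mM sodium phosphate, pH 7.5, 10% (v/v) D2O. Product formation read by 1H NMR (700 MHz) methyl group resonances.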

[11] = Drug metabolism assessed as NDM-1 (unknown origin)-mediated compound hydrolysis by measuring (R)-2-((1S,2R)-1-carboxy-2-hydroxypropyl)-5-(4-hydroxybutylidene)-2,5-dihydrothiazole-4-carboxylic acid formation at 5 mM incubated for 5 mins by 1H-NMR based analysis; format: ADME; conditions: bacteria, 5000 µM
Method in brief: (§3)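 NDM-1 used at 5 μM with 5 mM faropenem, 5 min incubation, in 50 mM sodium phosphate, pH 7.5, 10% (v/v) D2O. Degradation products monitored by 700 MHz 1H NMR via methyl group signals.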

[12] = Drug metabolism assessed as NDM-1 (unknown origin)-mediated compound hydrolysis by measuring (S)-2-((1S,2R)-1-carboxy-2-hydroxypropyl)-5-((R)-tetrahydrofuran-2-yl)-2,3-dihydrothiazole-4-carboxylic acid formation at 5 mM incubated for 5 mins by 1H-NMR based analysis; format: ADME; conditions: bacteria, 5000 µM; method in brief: as §3
[13] = Drug metabolism assessed as L1 (unknown origin)-mediated compound hydrolysis by measuring (S)-2-((1S,2R)-1-carboxy-2-hydroxypropyl)-5-((R)-tetrahydrofuran-2-yl)-2,3-dihydrothiazole-4-carboxylic acid formation at 5 mM incubated for 5 mins by 1H-NMR based analysis; format: ADME; conditions: bacteria, 5000 µM; method in brief: as §2
[14] = Drug metabolism assessed as VIM-1 (unknown origin)-mediated compound hydrolysis by measuring (S)-2-((1S,2R)-1-carboxy-2-hydroxypropyl)-5-((R)-tetrahydrofuran-2-yl)-2,3-dihydrothiazole-4-carboxylic acid formation at 5 mM incubated for 5 mins by 1H-NMR based analysis; format: ADME; conditions: bacteria, 5000 µM
[15] = Drug metabolism assessed as VIM-2 (unknown origin)-mediated compound hydrolysis by measuring (2R)-2-((1S,2R)-1-carboxy-2-hydroxypropyl)-5-((R)-tetrahydrofuran-2-yl)-2,5-dihydrothiazole-4-carboxylic acid formation at 5 mM incubated for 5 mins by 1H-NMR based analysis; format: ADME; conditions: bacteria, 5000 µM
[16] = Drug metabolism assessed as OXA-48 (unknown origin)-mediated compound hydrolysis by measuring (R)-2-((1S,2R)-1-carboxy-2-hydroxypropyl)-5-((R)-tetrahydrofuran-2-yl)-2,3-dihydrothiazole-4-carboxylic acid formation at 5 mM incubated for 55 mins by 1H-NMR based analysis; format: ADME; conditions: bacteria, 5000 µM; method in brief: as §1
[17] = test system: Mycobacterium tuberculosis H37Rv; remark: listed apart in the source
[18] = test system: Bradyrhizobium japonicum; conditions: USDA110
[19] = Drug metabolism assessed as NDM-1 (unknown origin)-mediated compound hydrolysis by measuring (R)-2-((1S,2R)-1-carboxy-2-hydroxypropyl)-5-((R)-tetrahydrofuran-2-yl)-2,3-dihydrothiazole-4-carboxylic acid formation at 5 mM incubated for 5 mins by 1H-NMR based analysis; format: ADME; conditions: bacteria, 5000 µM; method in brief: as §3
[20] = test system: Bradyrhizobium japonicum; conditions: USDA110; remark: listed apart in the source
[21] = test system: Bacteria; remark: listed apart in the source
[22] = test system: Bacteria; remark: listed apart in the source
[23] = test system: Bacteria; remark: listed apart in the source
[24] = test system: Bacteria; remark: listed apart in the source
[25] = test system: Klebsiella pneumoniae; remark: listed apart in the source
[26] = Drug metabolism assessed as VIM-1 (unknown origin)-mediated compound hydrolysis by measuring (2R)-2-((1S,2R)-1-carboxy-2-hydroxypropyl)-5-((R)-tetrahydrofuran-2-yl)-2,5-dihydrothiazole-4-carboxylic acid formation at 5 mM incubated for 5 mins by 1H-NMR based analysis; format: ADME; conditions: bacteria, 5000 µM
[27] = Drug metabolism assessed as OXA-23 (unknown origin)-mediated compound hydrolysis by measuring (S)-2-((1S,2R)-1-carboxy-2-hydroxypropyl)-5-((R)-tetrahydrofuran-2-yl)-2,3-dihydrothiazole-4-carboxylic acid formation at 2 mM incubated for 15 mins by 1H-NMR based analysis; format: ADME; conditions: bacteria, 0.25 h, 2000 µM

With `C[C@@H](O)[C@H]1C(=O)N2C(C(=O)O)=C([C@H]3CCCO3)S[C@H]12` [FAROPENEM] the Drug metabolism [1] was “Metabolite_Detected”, the Drug metabolism [2] was “Metabolite_Detected” and the kcat [3] was 14.7 s⁻¹. For the same molecule, the Drug metabolism [4] was “Metabolite_Detected”, the kcat [5] was 0.91 s⁻¹ and the Drug metabolism [6] was “Metabolite_Detected”. The Drug metabolism [7] was “Metabolite_Detected”, the kcat/Km [8] was 1.2e+06 M⁻¹ s⁻¹ and the Drug metabolism [9] was “Metabolite_Detected”. For the same molecule, the Drug metabolism [10] was “Metabolite_Detected”, the Drug metabolism [11] was “Metabolite_Detected” and the Drug metabolism [12] was “Metabolite_Detected”. The Drug metabolism [13] was “Metabolite_Detected”, the Drug metabolism [14] was “Metabolite_Detected” and the Drug metabolism [15] was “Metabolite_Detected”. The Drug metabolism [16] was “Metabolite_Detected”, the kcat/Km [17] was 40000 M⁻¹ s⁻¹ and the kcat [18] was 2 s⁻¹. The Drug metabolism [19] was “Metabolite_Detected”, the Km [20] was 245 µM and the kcat/Km [21] was 220000 M⁻¹ s⁻¹. It also gave a kcat/Km [22] of 7.17e+06 M⁻¹ s⁻¹, a Km [23] of 36.3 µM and a kcat [24] of 36.7 s⁻¹. The Km [25] was 99 µM, the Drug metabolism [26] was “Metabolite_Detected” and the Drug metabolism [27] was “Metabolite_Detected”.
